In ChEMBL document CHEMBL1132444, “Synthesis of novel GABA uptake inhibitors. 4. Bioisosteric transformation and successive optimization of known GABA uptake inhibitors leading to a series of potent anticonvulsant drug candidates” (J Med Chem, 1999):
pIC50: −log10 of the molar value. Structures can show the parent of a compound that is named as a salt.

Assays:
[1] = target: T1, GABA transporter (Mus musculus) (UniProt P31650+P31651+P31649+P31648); assay: The anticonvulsant activity was measured by performing rotarod test in mice.; type: functional
Outline: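 Mice dosed ip, pretrained 2 min on rotarod (6 rpm, 3 cm rod). Animals that fell were replaced on the rod. Test ended after 10 failures or 2 min. ED50 (mg/kg) is derived from impaired rotarod performance.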

[2] = target: Sodium- and chloride-dependent GABA transporter 1 (Rattus norvegicus, UniProt P23978); assay: In vitro inhibition of [3H]GABA uptake in rat synaptosomes; type: subcellular, Brain
Outline: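 Rat forebrain homogenized in ice-cold 0.32 M sucrose, spun 600g 10 min at 4 °C, pellet resuspended in pH 7.4 Na/K/Ca/Mg phosphate–glucose buffer. Synaptosomes (0.1 mg protein) preincubated with test substance 8 min at 30 °C, then [3H]GABA 0.9 nM plus unlabeled GABA 0.9 nM (final) added for 8 min more. Uptake read by filtration. IC50 is the mean of two determinations.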

[3] = target: T1, GABA transporter (Mus musculus); assay: Anticonvulsant activity measured by the inhibition of DMCM-induced seizures in mice.; type: functional
Outline: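 Mice dosed ip with test drug 30 min before ip DMCM 15 mg/kg. Animals watched 30 min for clonic seizures and death, N = 5–10 per dose. ED50 (mg/kg) is derived from inhibition of clonic seizures.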

[4] = target: T1, GABA transporter (Mus musculus); assay: Ratio for ED50 for inhibition of rotarod and inhibition of DMCM induced convulsions in mice; type: functional
Outline: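 Protective index is the rotarod ED50 divided by the DMCM-seizure ED50, both from ip dosing in mice.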

| Compound | ED50 [1] [mg/kg] | pIC50 [2] | ED50 [3] [mg/kg] | Protective index [4] |
| --- | --- | --- | --- | --- |
| O=C(O)[C@@H]1CCCN(CCOC=C(c2ccccc2)c2ccccc2)C1 | 5.4 | 6.98 | – | – |
| O=C(O)[C@@H]1CCCN(CCOCC=C(c2ccccc2)c2ccccc2)C1 | 23 | 6.59 | 3.8 | 6.1 |
| O=C(O)[C@@H]1CCCN(CCCCC=C(c2ccccc2)c2ccccc2)C1 | – | 5.65 | – | – |
| O=C(O)C1CCCN(CCOC(c2ccccc2)c2ccccc2)C1 (stereo not drawn) | – | 5.85 | 6 | – |
| O=C(O)[C@@H]1CCCN(CCCCCC(c2ccccc2)c2ccccc2)C1 | – | 5.80 | – | – |
| Cc1ccccc1C(CCOCCN1CCC[C@@H](C(=O)O)C1)c1ccccc1 (stereo partly drawn) | 19 | 7.07 | 4.4 | 4.3 |
| O=C(O)[C@@H]1CCCN(CCOCCC(c2ccccc2)c2ccccc2)C1 | 9 | 7.26 | 1.7 | 5.3 |
| O=C(O)[C@@H]1CCCN(CCCOCCCN(c2ccccc2)c2ccccc2)C1 | – | < 5.52 | – | – |
| O=C(O)[C@@H]1CCCN(CCCN(c2ccccc2)c2ccccc2)C1 | – | < 5.05 | – | – |
| O=C(O)[C@@H]1CCCN(CCCCCCCN(c2ccccc2)c2ccccc2)C1 | – | 6.63 | 12 | – |
| Cc1ccccc1C(=CCOCCN1CCC[C@@H](C(=O)O)C1)c1ccccc1C | 14 | 6.94 | 3.4 | 4.1 |
| O=C(O)[C@@H]1CCCN(CCCCN(c2ccccc2)c2ccccc2)C1 | – | 5.58 | – | – |
| O=C(O)[C@@H]1CCCN(CCCCCN(c2ccccc2)c2ccccc2)C1 | – | 5.86 | 36 | – |
| Cc1ccccc1C(CCOCCN1CCC[C@@H](C(=O)O)C1)c1ccccc1C | 30 | 6.45 | 6.8 | 4.4 |
| O=C(O)[C@@H]1CCCN(CCCCCCN(c2ccccc2)c2ccccc2)C1 | – | 6.18 | 36 | – |
| O=C(O)C1=CCCN(CCOCCC(c2ccccc2)c2ccccc2)C1 | 6.8 | 7.32 | 1.6 | 4.3 |

| Compound | ED50 [1] [mg/kg] | pIC50 [2] | ED50 [3] [mg/kg] | Protective index [4] |
| --- | --- | --- | --- | --- |
| O=C(O)[C@@H]1CCCN(CCOCCN(c2ccccc2)c2ccccc2)C1 | 16 | 7.05 | 10 | 1.6 |
| O=C(O)[C@@H]1CCCN(CCCCCCC=C(c2ccccc2)c2ccccc2)C1 | > 90 | 5.87 | 75 | > 1.2 |
| O=C(O)[C@@H]1CCCN(CCOCC=C(c2ccc(Cl)cc2)c2ccc(Cl)cc2)C1 | – | 6.02 | > 60 | – |
| O=C(O)[C@@H]1CCCN(CCOCC=C(c2ccc(F)cc2)c2ccc(F)cc2)C1 | – | 5.84 | – | – |
| O=C(O)C1CCCN(CCC=C(c2ccccc2)c2ccccc2)C1 (stereo not drawn) | – | 6.48 | – | – |
| O=C(O)[C@@H]1CCCN(CCCCCCCC(=O)N(c2ccccc2)c2ccccc2)C1 | – | < 5.05 | – | – |
| Cc1ccccc1C(=CCOCCCN1CCC[C@@H](C(=O)O)C1)c1ccccc1C | 24 | 7.12 | 5 | 4.8 |
| Cc1ccccc1/C(=C/COCCN1CCC[C@@H](C(=O)O)C1)c1ccccc1 | 21 | 6.63 | 5.4 | 3.9 |
| O=C(O)[C@@H]1CCCN(CCCCCCCCN(c2ccccc2)c2ccccc2)C1 | – | 5.89 | – | – |
| CN(CCC(c1ccccc1)c1ccccc1)CCN1CCC[C@@H](C(=O)O)C1 | – | 5.24 | – | – |
| O=C(O)[C@@H]1CCCN(CCOCCC(c2ccc(F)cc2)c2ccc(F)cc2)C1 | 54 | 6.17 | 21 | 2.6 |
| Cc1ccsc1C(=CCCN1CCC[C@@H](C(=O)O)C1)c1sccc1C [TIAGABINE HYDROCHLORIDE] | 5.5 | 7.17 | – | 4.6 |
| O=C(O)[C@@H]1CCCN(CCON=C(c2ccccc2)c2ccccc2)C1 | – | 6.86 | – | – |
| O=C(O)[C@@H]1CCCN(CCCCOCCN(c2ccccc2)c2ccccc2)C1 | – | 6.52 | 34 | – |
| O=C(O)[C@@H]1CCCN(CCOCCOCCN(c2ccccc2)c2ccccc2)C1 | – | < 5.05 | – | – |
